Source: ChEMBL document CHEMBL1157620, “1-(Aryl)-6-[alkoxyalkyl]-3-azabicyclo[3.1.0]hexanes and 6-(aryl)-6-[alkoxyalkyl]-3-azabicyclo[3.1.0]hexanes: a new series of potent and selective triple reuptake inhibitors” (J Med Chem, 2010)

What was measured:
Homo sapiens [1] = species: Homo sapiens; test: Selectivity for human recombinant SERT over human recombinant DAT
Homo sapiens [2] = species: Homo sapiens; test: Selectivity for human recombinant NET over human recombinant DAT
[3] = Bioavailability in rat; format: ADME, organism-based; settings: in vivo
[4] = Blood clearance in rat; format: ADME, organism-based
[5] = target: Sodium-dependent noradrenaline transporter (Homo sapiens, UniProt P23975); test: Displacement of [3H]nisoxetine from human recombinant NET expressed in BacMam virus-transduced cells by scintillation proximity assay; format: cell-based
Sodium-dependent noradrenaline transporter, sequence (P23975 whole entry): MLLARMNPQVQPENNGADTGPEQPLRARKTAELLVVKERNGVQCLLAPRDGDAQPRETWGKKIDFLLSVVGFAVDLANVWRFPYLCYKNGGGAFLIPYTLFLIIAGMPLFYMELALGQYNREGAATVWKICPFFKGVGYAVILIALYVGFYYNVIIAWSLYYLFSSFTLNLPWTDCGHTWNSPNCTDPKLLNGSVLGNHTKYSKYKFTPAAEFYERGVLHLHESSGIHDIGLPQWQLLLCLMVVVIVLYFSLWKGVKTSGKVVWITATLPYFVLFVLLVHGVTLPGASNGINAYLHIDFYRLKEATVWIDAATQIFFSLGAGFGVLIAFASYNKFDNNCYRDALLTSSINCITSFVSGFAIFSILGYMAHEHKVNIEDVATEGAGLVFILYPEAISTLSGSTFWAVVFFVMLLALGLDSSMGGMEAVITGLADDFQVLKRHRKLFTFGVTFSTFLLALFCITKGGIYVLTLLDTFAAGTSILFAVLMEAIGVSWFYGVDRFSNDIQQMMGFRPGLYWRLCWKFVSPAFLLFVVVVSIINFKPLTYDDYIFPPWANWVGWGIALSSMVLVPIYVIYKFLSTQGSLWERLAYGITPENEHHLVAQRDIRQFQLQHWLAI
In short: (§1)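 BacMam-transduced membranes in SPA format. SERT: 1 mg/mL beads, 6 μg/mL membranes, 3 nM [3H]citalopram. NET: 2 mg/mL beads, 40 μg/mL membranes, 10 nM [3H]nisoxetine. Incubated overnight at room temperature; pKi from pIC50 by Cheng-Prusoff.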

[6] = target: Sodium-dependent serotonin transporter (Homo sapiens, UniProt P31645); test: Displacement of [3H]citalopram from human recombinant SERT expressed in BacMam virus-transduced cells by scintillation proximity assay; format: cell-based; in short: as §1
Sodium-dependent serotonin transporter, sequence (P31645 whole entry): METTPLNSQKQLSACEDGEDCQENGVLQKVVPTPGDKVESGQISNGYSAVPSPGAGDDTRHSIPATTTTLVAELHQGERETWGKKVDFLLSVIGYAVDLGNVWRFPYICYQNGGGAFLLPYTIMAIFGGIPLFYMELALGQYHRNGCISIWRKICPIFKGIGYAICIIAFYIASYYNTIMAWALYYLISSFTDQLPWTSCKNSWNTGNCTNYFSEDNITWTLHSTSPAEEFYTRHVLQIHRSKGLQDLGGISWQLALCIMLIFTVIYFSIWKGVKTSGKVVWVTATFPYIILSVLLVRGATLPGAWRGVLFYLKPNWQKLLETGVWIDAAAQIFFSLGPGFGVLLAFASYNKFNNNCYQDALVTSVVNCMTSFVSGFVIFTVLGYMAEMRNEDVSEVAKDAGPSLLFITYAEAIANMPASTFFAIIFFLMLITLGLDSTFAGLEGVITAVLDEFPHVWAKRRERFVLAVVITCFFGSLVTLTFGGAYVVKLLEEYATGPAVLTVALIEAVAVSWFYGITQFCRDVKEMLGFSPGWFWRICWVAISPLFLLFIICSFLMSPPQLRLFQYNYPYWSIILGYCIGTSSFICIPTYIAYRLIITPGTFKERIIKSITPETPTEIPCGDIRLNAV

[7] = Volume of distribution in rat; format: ADME, organism-based; settings: in vivo
[8] = target: Sodium-dependent dopamine transporter (Homo sapiens, UniProt Q01959); test: Displacement of [3H]WIN-35428 from human recombinant DAT expressed in BacMam virus-transduced cells by scintillation proximity assay; format: cell-based
Sodium-dependent dopamine transporter, sequence (Q01959 whole entry): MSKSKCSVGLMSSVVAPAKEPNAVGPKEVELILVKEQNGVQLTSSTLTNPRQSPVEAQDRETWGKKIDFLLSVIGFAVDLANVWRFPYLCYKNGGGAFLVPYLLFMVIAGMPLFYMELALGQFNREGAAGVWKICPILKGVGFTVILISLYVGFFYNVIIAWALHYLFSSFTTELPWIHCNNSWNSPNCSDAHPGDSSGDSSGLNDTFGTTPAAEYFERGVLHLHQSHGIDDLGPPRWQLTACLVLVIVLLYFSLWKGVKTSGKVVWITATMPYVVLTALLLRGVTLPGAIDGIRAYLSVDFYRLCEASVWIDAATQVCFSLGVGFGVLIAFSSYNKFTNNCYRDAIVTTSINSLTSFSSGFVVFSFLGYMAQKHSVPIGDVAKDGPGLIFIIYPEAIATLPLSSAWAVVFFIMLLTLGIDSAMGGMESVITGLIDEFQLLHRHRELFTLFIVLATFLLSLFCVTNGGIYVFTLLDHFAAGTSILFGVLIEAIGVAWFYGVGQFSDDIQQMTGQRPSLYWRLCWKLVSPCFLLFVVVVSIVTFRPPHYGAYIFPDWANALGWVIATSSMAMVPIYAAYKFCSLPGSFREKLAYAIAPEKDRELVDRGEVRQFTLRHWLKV

[9] = (§2) Half life in rat; format: ADME, organism-based; settings: in vivo
[10] = Ratio of drug level in brain to blood in rat; format: ADME, tissue-based; settings: read-out: BBR
[11] = Fraction unbound in rat brain; format: ADME, tissue-based; settings: brain
Rattus norvegicus = species: Rattus norvegicus; test: as §2; format: ADME, organism-based; settings: in vivo
Cytochrome P450 2C9 = Cytochrome P450 2C9 (Homo sapiens, UniProt P11712); test: Inhibition of human CYP2C9 by fluorescence assay; format: ADME
Cytochrome P450 2C9, sequence (P11712 whole entry): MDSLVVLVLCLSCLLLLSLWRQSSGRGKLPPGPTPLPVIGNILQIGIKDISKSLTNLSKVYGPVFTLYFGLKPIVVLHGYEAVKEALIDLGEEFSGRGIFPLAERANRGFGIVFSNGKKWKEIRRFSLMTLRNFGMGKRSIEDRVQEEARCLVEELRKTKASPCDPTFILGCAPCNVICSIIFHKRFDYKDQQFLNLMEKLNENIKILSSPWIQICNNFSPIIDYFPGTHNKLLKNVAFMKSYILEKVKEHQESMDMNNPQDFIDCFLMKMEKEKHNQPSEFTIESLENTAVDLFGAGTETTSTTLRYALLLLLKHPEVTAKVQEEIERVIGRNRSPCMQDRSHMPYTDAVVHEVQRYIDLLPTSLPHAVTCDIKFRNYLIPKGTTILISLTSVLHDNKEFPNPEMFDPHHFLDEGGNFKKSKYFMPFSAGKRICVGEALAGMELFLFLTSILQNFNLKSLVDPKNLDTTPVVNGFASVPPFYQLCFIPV
In short: (§3)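 Recombinant human P450 bactosomes (0.1 mg/mL) in 50 mM phosphate, pH 7.4. Test compound at 0.1-10 μM, preincubated 10 min at 37 °C with fluorogenic substrate: ethoxyresorufin 0.5 μM (1A2), FCA 50 μM (2C9), BMC 10 μM (2C19), MMC 10 μM (2D6).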

Cytochrome P450 3A4 = Cytochrome P450 3A4 (Homo sapiens, UniProt P08684); test: Inhibition of human CYP3A4 by fluorescence assay
Cytochrome P450 3A4, sequence (P08684 whole entry): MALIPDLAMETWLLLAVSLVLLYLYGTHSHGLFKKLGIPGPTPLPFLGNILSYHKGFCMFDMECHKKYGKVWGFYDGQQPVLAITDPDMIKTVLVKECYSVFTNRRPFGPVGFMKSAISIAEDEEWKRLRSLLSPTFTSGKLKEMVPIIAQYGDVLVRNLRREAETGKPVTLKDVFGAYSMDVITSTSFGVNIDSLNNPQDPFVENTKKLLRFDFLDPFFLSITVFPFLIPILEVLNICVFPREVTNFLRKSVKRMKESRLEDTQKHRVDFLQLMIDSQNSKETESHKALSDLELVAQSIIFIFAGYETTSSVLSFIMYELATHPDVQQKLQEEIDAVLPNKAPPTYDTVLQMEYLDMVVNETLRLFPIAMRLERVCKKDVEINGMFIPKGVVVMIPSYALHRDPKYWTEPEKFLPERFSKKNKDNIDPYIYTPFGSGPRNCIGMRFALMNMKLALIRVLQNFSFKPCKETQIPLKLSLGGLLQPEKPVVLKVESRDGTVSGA

Cytochrome P450 2C19 = Cytochrome P450 2C19 (Homo sapiens, UniProt P33261); test: Inhibition of human CYP2C19 by fluorescence assay; format: ADME; in short: as §3
Cytochrome P450 2C19, sequence (P33261 whole entry): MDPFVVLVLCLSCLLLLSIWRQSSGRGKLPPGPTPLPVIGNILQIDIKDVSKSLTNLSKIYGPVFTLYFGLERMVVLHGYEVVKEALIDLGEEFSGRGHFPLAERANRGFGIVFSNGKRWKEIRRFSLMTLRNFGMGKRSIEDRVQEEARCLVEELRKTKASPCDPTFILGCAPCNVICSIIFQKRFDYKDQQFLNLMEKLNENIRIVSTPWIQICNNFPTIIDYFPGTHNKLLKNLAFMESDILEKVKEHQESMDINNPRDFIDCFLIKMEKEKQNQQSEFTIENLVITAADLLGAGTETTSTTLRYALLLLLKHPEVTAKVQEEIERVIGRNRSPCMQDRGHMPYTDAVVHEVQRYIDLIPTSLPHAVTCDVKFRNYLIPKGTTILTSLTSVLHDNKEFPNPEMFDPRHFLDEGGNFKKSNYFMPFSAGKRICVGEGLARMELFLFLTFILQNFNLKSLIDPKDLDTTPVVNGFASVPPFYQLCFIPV

Cytochrome P450 1A2 = target: T1, Cytochrome P450 1A2 (Homo sapiens, UniProt P05177); test: Inhibition of human CYP1A2 by fluorescence assay; format: ADME; in short: as §3
T1 sequence (P05177 whole entry): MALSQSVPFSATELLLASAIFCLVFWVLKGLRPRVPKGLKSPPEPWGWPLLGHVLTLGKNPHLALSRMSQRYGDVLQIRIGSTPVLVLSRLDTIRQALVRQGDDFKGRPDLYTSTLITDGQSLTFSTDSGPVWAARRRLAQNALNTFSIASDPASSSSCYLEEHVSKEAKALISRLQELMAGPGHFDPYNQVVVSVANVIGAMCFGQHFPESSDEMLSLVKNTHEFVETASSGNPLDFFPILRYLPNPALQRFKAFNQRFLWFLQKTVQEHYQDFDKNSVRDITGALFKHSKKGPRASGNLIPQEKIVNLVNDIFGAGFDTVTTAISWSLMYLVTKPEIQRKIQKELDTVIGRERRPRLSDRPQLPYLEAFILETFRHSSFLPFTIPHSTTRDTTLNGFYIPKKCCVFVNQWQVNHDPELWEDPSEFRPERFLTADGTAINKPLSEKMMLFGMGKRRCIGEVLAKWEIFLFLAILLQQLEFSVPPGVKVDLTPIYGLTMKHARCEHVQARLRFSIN

[12] = (§4) Intrinsic clearance in rat liver microsomes assessed per gram of protein at 0.5 uM after 30 mins by HPLC-MS/MS analysis; format: ADME, Microsome; settings: liver microsomes
In short: (§5)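 Compound at 0.5 μM with rat or human liver microsomes (0.5 mg protein/mL), 50 mM phosphate, pH 7.4, 37 °C, started with NADPH. Sampled at 0-30 min, acetonitrile quench, HPLC-MS/MS. CLi from first-order elimination constant, scaled assuming 52.5 mg microsomal protein/g.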

[13] = (§6) Intrinsic clearance in human liver microsomes assessed per gram of protein at 0.5 uM after 30 mins by HPLC-MS/MS analysis; format: ADME, Microsome; settings: liver microsomes; in short: as §5
Cytochrome P450 2D6 = Cytochrome P450 2D6 (Homo sapiens, UniProt P10635); test: Inhibition of human […] by fluorescence assay; format: ADME; in short: as §3
Cytochrome P450 2D6, sequence (P10635 whole entry): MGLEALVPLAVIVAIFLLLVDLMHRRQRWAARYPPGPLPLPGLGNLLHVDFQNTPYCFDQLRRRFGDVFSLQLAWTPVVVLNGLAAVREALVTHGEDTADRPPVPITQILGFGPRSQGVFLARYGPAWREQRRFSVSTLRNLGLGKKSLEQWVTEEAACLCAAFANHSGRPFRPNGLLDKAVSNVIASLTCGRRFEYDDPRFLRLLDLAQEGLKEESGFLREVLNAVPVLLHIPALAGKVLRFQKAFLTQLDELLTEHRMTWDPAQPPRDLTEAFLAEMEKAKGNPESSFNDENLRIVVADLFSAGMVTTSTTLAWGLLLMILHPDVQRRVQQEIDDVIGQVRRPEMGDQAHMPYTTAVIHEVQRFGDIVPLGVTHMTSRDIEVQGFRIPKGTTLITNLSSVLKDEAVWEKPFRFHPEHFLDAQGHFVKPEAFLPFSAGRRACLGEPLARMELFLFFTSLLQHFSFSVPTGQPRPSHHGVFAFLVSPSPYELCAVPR

Liver microsomes [14] = test: as §4; format: ADME, Microsome; settings: microsomes, 0.5 h, 0.5 µM; in short: as §5
Liver microsomes [15] = test: as §6; format: ADME, Microsome; settings: microsomes, 0.5 h, 0.5 µM; in short: as §5

| Structure (SMILES) | bioavailability [3] | clearance [4] | Ki [5] | Ki [6] | Vd [7] | Ki [8] | half-life [9] | Kp [10] | fraction unbound [11] | IC50 (Cytochrome P450 2C9) | IC50 (Cytochrome P450 3A4) | IC50 (Cytochrome P450 2C19) | IC50 (Cytochrome P450 1A2) | CLint scaled at 0.5 µM [12] | CLint scaled at 0.5 µM [13] | IC50 (Cytochrome P450 2D6) | other results |
| --- | --- | --- | --- | --- | --- | --- | --- | --- | --- | --- | --- | --- | --- | --- | --- | --- | --- |
| COC[C@H]1[C@@H]2CNC[C@@]21c1ccc(Cl)c(Cl)c1 (relative stereo) |  |  |  |  |  |  |  |  |  |  |  |  |  |  |  |  | Selectivity ratio (Homo sapiens [1]): 70; Selectivity ratio (Homo sapiens [2]): 70 |
| FC(F)(F)COC[C@@H]1[C@H]2CNC[C@]21c1ccc(Cl)c(Cl)c1 (stereo in doubt) | 41% | 2.52 L/h/kg | 1.58 nM | 0.631 nM | 3.2 L/kg | 25.1 nM | 1.4 h | 18 | 0.006 |  |  |  |  |  |  |  |  |
| FC(F)(F)COC[C@H]1[C@@H]2CNC[C@@]21c1ccc(Cl)c(Cl)c1 (stereo in doubt) |  |  | 3.98 nM | 1.26 nM |  | 50.1 nM |  | 18 | 0.006 |  |  |  |  |  |  |  | t1/2 (Rattus norvegicus): 1.4 h |
| COC[C@@H]1[C@H]2CNC[C@]21c1ccc2ccccc2c1 (stereo in doubt) |  |  | 0.631 nM | 0.0794 nM |  | 25.1 nM |  |  |  | > 4000 nM | > 4000 nM | > 4000 nM | 900 nM | 0.234 L/h/kg | 0.132 L/h/kg | > 4000 nM |  |
| CC(C)OC[C@@H]1[C@H]2CNC[C@]21c1ccc(Cl)c(Cl)c1 (stereo in doubt) |  |  | 0.251 nM | 0.126 nM |  | 5.01 nM |  |  |  | > 8000 nM | > 8000 nM | > 8000 nM | > 8000 nM | < 0.03 L/h/kg | 0.084 L/h/kg | > 8000 nM |  |
| Clc1ccc([C@@]23CNC[C@@H]2[C@H]3COCC2CC2)cc1Cl (stereo in doubt) | 32% | 4.32 L/h/kg | 0.631 nM | 0.316 nM | 5.2 L/kg | 12.6 nM | 1 h | 10 | 0.001 | > 10000 nM | > 10000 nM | 3000 nM | > 10000 nM |  |  | 1000 nM | CL (Liver microsomes [14]): 2.6 mL/min/g; CL (Liver microsomes [15]): < 0.5 mL/min/g |
